# Results: ChEMBL document CHEMBL5724801, “EUbOPEN Chemogenomics Library - Multiplex” (2024)
# Values joined by “and” are separate entries in the source; they are usually repeats but may differ in a detail not shown here. Equal values may be shown once.
# Test system: Fibroblast
# Test: Multiplex assay against human fibroblast
# Format: toxicity, cell-based
# Conditions: 12 h, 1 µM, compound concentration 1 uM
# In short: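 Tubulin, mitochondrial-mass and membrane-permeability phenotypes are per cents of healthy-nucleus cells. Cells were gated by CellPathfinder machine learning into Hoechst high-intensity objects or normal cells, normal cells into healthy, pyknosed or fragmented nuclei, and pyknosed cells into mitotic or apoptotic. Before that, live cells stained at seeding with Hoechst33342, BioTracker Green Microtubule Cytoskeleton Dye, MitoTracker Red and Annexin V Alexa Fluor 680 were imaged on a CQ1 microscope at 37°C and 5% CO2 after compound addition.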
Compound,Population Apoptotic (%),Population Fragmented Nuclei (%),Population Healthy Nuclei (%),Population Hoechst High Intensity Objects (%),Population Membrane Permeable-Phenotype (%),Population Mitochondria Different-Phenotype (%),Population Mitotic Cells (%),Population Normal (%),Population Pyknosed Nuclei (%),Population Tubulin-Different-Phenotype (%)
Cc1cc(C)cc(C(=O)NOCCCCCC(=O)NO)c1,12.9% and 17.65%,11.22% and 2.55%,72.96% and 88.78%,0%,5.59% and 1.15%,6.99% and 10.34%,87.1% and 82.35%,100%,15.82% and 8.67%,8.39% and 11.49%
CC(=O)Nc1cccc2c1c(Sc1ccc(Cl)cc1)c(C)n2CC(=O)O [AZD1981],27% and 37%,18% and 31%,61% and 47%,1% and 3%,,9% and 7%,72% and 62%,98% and 96%,19% and 21%,33% and 55%
CC(C)(O)c1cnc(N2C[C@@]3(CCC[C@](C)(Cn4cnc5ccc(C#N)cc54)C3)OC2=O)cn1 [GSK2798745],7.14% and 16.22%,12.71% and 8%,63.56% and 75.56%,0%,4% and 4.12%,13.33% and 10.59%,92.86% and 83.78%,100%,23.73% and 16.44%,16% and 20%
CN1CCN(c2ccc(Nc3c4ccccc4nc4ccccc34)cc2)CC1.Cl.Cl.O,47% and 44%,15% and 28%,69% and 56%,1%,0% and 5%,3% and 5%,52% and 56%,98%,14% and 15%,23% and 34%

# Same assay, conditions: 12 h, 1 µM, compound concentration 1 uM
row,Compound,Total Cell Count
1,Cc1cc(C)cc(C(=O)NOCCCCCC(=O)NO)c1,196
2,CC(=O)Nc1cccc2c1c(Sc1ccc(Cl)cc1)c(C)n2CC(=O)O [AZD1981],173 and 118
3,CC(C)(O)c1cnc(N2C[C@@]3(CCC[C@](C)(Cn4cnc5ccc(C#N)cc54)C3)OC2=O)cn1 [GSK2798745],118 and 225
4,CN1CCN(c2ccc(Nc3c4ccccc4nc4ccccc34)cc2)CC1.Cl.Cl.O,135 and 160

# Same assay, conditions: 12 h, 10 µM, compound concentration 10 uM
Compound,Population Apoptotic (%),Population Fragmented Nuclei (%),Population Healthy Nuclei (%),Population Hoechst High Intensity Objects (%),Population Membrane Permeable-Phenotype (%),Population Mitochondria Different-Phenotype (%),Population Mitotic Cells (%),Population Normal (%),Population Pyknosed Nuclei (%),Population Tubulin-Different-Phenotype (%)
Cc1cc(C)cc(C(=O)NOCCCCCC(=O)NO)c1,12% and 31.25%,15.5% and 6.05%,72% and 86.51%,0%,6.94% and 1.61%,5.56% and 6.45%,88% and 68.75%,100%,12.5% and 7.44%,9.03% and 6.45%
CC(=O)Nc1cccc2c1c(Sc1ccc(Cl)cc1)c(C)n2CC(=O)O [AZD1981],40% and 33%,16% and 35%,64% and 42%,3% and 4%,2% and 8%,3% and 0%,60% and 66%,96% and 95%,19% and 22%,24% and 35%
CC(C)(O)c1cnc(N2C[C@@]3(CCC[C@](C)(Cn4cnc5ccc(C#N)cc54)C3)OC2=O)cn1 [GSK2798745],11.76% and 21.62%,16.26% and 5.53%,50.25% and 77.42%,0%,14.71% and 12.5%,18.63% and 22.62%,88.24% and 78.38%,100%,33.5% and 17.05%,52.94% and 55.95%
CN1CCN(c2ccc(Nc3c4ccccc4nc4ccccc34)cc2)CC1.Cl.Cl.O,91% and 66%,42% and 65%,49% and 29%,8% and 16%,0% and 4%,,,91% and 83%,8% and 4%,90% and 79%

# Same assay, conditions: 12 h, 10 µM, compound concentration 10 uM
row,Compound,Total Cell Count
1,Cc1cc(C)cc(C(=O)NOCCCCCC(=O)NO)c1,200 and 215
2,CC(=O)Nc1cccc2c1c(Sc1ccc(Cl)cc1)c(C)n2CC(=O)O [AZD1981],133 and 112
3,CC(C)(O)c1cnc(N2C[C@@]3(CCC[C@](C)(Cn4cnc5ccc(C#N)cc54)C3)OC2=O)cn1 [GSK2798745],203 and 217
4,CN1CCN(c2ccc(Nc3c4ccccc4nc4ccccc34)cc2)CC1.Cl.Cl.O,158 and 177

# Same assay, conditions: 24 h, 1 µM, compound concentration 1 uM
Compound,Population Apoptotic (%),Population Fragmented Nuclei (%),Population Healthy Nuclei (%),Population Hoechst High Intensity Objects (%),Population Membrane Permeable-Phenotype (%),Population Mitochondria Different-Phenotype (%),Population Mitotic Cells (%),Population Normal (%),Population Pyknosed Nuclei (%),Population Tubulin-Different-Phenotype (%)
Cc1cc(C)cc(C(=O)NOCCCCCC(=O)NO)c1,13.33% and 23.08%,12.92% and 3.9%,79.9% and 89.76%,0%,4.79% and 2.17%,3.59% and 7.07%,86.67% and 76.92%,100%,7.18% and 6.34%,3.59% and 8.15%
CC(=O)Nc1cccc2c1c(Sc1ccc(Cl)cc1)c(C)n2CC(=O)O [AZD1981],53% and 36%,19% and 30%,63% and 53%,6% and 3%,2% and 7%,2% and 7%,46% and 63%,93% and 96%,16% and 15%,28% and 53%
CC(C)(O)c1cnc(N2C[C@@]3(CCC[C@](C)(Cn4cnc5ccc(C#N)cc54)C3)OC2=O)cn1 [GSK2798745],9.09% and 21.05%,14.29% and 4.76%,65.22% and 87.01%,0%,1.9% and 5.97%,4.76% and 5.97%,90.91% and 78.95%,100%,20.5% and 8.23%,16.19% and 21.89%
CN1CCN(c2ccc(Nc3c4ccccc4nc4ccccc34)cc2)CC1.Cl.Cl.O,70% and 60%,21% and 29%,65% and 57%,0%,0% and 3%,2% and 7%,29% and 40%,99% and 100%,12%,

# Same assay, conditions: 24 h, 1 µM, compound concentration 1 uM
row,Compound,Total Cell Count
1,Cc1cc(C)cc(C(=O)NOCCCCCC(=O)NO)c1,209 and 205
2,CC(=O)Nc1cccc2c1c(Sc1ccc(Cl)cc1)c(C)n2CC(=O)O [AZD1981],168 and 128
3,CC(C)(O)c1cnc(N2C[C@@]3(CCC[C@](C)(Cn4cnc5ccc(C#N)cc54)C3)OC2=O)cn1 [GSK2798745],161 and 231
4,CN1CCN(c2ccc(Nc3c4ccccc4nc4ccccc34)cc2)CC1.Cl.Cl.O,139 and 155

# Same assay, conditions: 24 h, 10 µM, compound concentration 10 uM
Compound,Population Apoptotic (%),Population Healthy Nuclei (%),Population Hoechst High Intensity Objects (%),Population Membrane Permeable-Phenotype (%),Population Mitochondria Different-Phenotype (%),Population Mitotic Cells (%),Population Normal (%),Population Pyknosed Nuclei (%),Population Tubulin-Different-Phenotype (%),Total Cell Count
Cc1cc(C)cc(C(=O)NOCCCCCC(=O)NO)c1,63.64% and 52.94%,80.39% and 88.26%,0%,3.66% and 0%,2.44% and 4.26%,36.36% and 47.06%,100%,5.39% and 7.98%,3.66% and 2.66%,204 and 213
CC(=O)Nc1cccc2c1c(Sc1ccc(Cl)cc1)c(C)n2CC(=O)O [AZD1981],41% and 55%,68% and 43%,4% and 6%,,5% and 0%,58% and 45%,95% and 93%,18% and 20%,17% and 40%,135 and 104
CC(C)(O)c1cnc(N2C[C@@]3(CCC[C@](C)(Cn4cnc5ccc(C#N)cc54)C3)OC2=O)cn1 [GSK2798745],11.11% and 25.81%,68.33% and 78.9%,0%,9.93% and 5.81%,12.58% and 22.09%,88.89% and 74.19%,100%,16.29% and 14.22%,52.32% and 62.21%,221 and 218
CN1CCN(c2ccc(Nc3c4ccccc4nc4ccccc34)cc2)CC1.Cl.Cl.O,77% and 60%,39% and 27%,16% and 21%,1% and 6%,66% and 34%,22% and 40%,83% and 78%,12% and 3%,94% and 84%,206 and 205

# Same assay, conditions: 24 h, 10 µM, compound concentration 10 uM
row,Compound,Population Fragmented Nuclei (%)
1,CC(=O)Nc1cccc2c1c(Sc1ccc(Cl)cc1)c(C)n2CC(=O)O [AZD1981],13% and 36%
2,CC(C)(O)c1cnc(N2C[C@@]3(CCC[C@](C)(Cn4cnc5ccc(C#N)cc54)C3)OC2=O)cn1 [GSK2798745],15.38% and 6.88%
3,CN1CCN(c2ccc(Nc3c4ccccc4nc4ccccc34)cc2)CC1.Cl.Cl.O,47% and 69%

# Same assay, conditions: 48 h, 1 µM, compound concentration 1 uM
Compound,Population Apoptotic (%),Population Fragmented Nuclei (%),Population Healthy Nuclei (%),Population Hoechst High Intensity Objects (%),Population Membrane Permeable-Phenotype (%),Population Mitotic Cells (%),Population Normal (%),Population Pyknosed Nuclei (%),Population Tubulin-Different-Phenotype (%),Total Cell Count
Cc1cc(C)cc(C(=O)NOCCCCCC(=O)NO)c1,47.37% and 53.33%,8.06% and 10.87%,82.94% and 82.61%,0%,0.57% and 1.58%,52.63% and 46.67%,100%,9% and 6.52%,2.29% and 8.42%,211 and 230
CC(=O)Nc1cccc2c1c(Sc1ccc(Cl)cc1)c(C)n2CC(=O)O [AZD1981],54% and 57%,23% and 34%,61% and 54%,6% and 3%,1% and 8%,45% and 42%,93% and 96%,15% and 11%,33% and 52%,171 and 129
CC(C)(O)c1cnc(N2C[C@@]3(CCC[C@](C)(Cn4cnc5ccc(C#N)cc54)C3)OC2=O)cn1 [GSK2798745],,10.86% and 4.58%,82.29% and 90.83%,0%,0% and 4.13%,91.67% and 63.64%,100%,6.86% and 4.58%,12.5% and 17.89%,175 and 240
CN1CCN(c2ccc(Nc3c4ccccc4nc4ccccc34)cc2)CC1.Cl.Cl.O,66% and 55%,23% and 25%,70% and 68%,1%,0% and 1%,33% and 44%,98%,6% and 5%,26%,144 and 157

# Same assay, conditions: 48 h, 1 µM, compound concentration 1 uM
row,Compound,Population Mitochondria Different-Phenotype (%)
1,CC(=O)Nc1cccc2c1c(Sc1ccc(Cl)cc1)c(C)n2CC(=O)O [AZD1981],6% and 2%
2,CN1CCN(c2ccc(Nc3c4ccccc4nc4ccccc34)cc2)CC1.Cl.Cl.O,4%

# Same assay, conditions: 48 h, 10 µM, compound concentration 10 uM
Compound,Population Apoptotic (%),Population Healthy Nuclei (%),Population Hoechst High Intensity Objects (%),Population Membrane Permeable-Phenotype (%),Population Normal (%),Population Pyknosed Nuclei (%),Population Tubulin-Different-Phenotype (%),Total Cell Count,Population Fragmented Nuclei (%),Population Mitochondria Different-Phenotype (%)
Cc1cc(C)cc(C(=O)NOCCCCCC(=O)NO)c1,44.19% and 95.35%,57.64% and 74.04%,0%,1.71% and 10.39%,100%,21.18% and 20.67%,4.27% and 13.64%,203 and 208,,
CC(=O)Nc1cccc2c1c(Sc1ccc(Cl)cc1)c(C)n2CC(=O)O [AZD1981],64% and 40%,64% and 42%,4%,0% and 11%,95%,13% and 15%,25% and 54%,134 and 105,21% and 43%,2% and 0%
CC(C)(O)c1cnc(N2C[C@@]3(CCC[C@](C)(Cn4cnc5ccc(C#N)cc54)C3)OC2=O)cn1 [GSK2798745],14.29% and 42.11%,78.85% and 83.63%,0%,4.27% and 11.64%,100%,10.1% and 8.41%,44.51% and 59.79%,208 and 226,11.06% and 7.96%,21.95% and 10.05%
CN1CCN(c2ccc(Nc3c4ccccc4nc4ccccc34)cc2)CC1.Cl.Cl.O,,15% and 11%,45% and 38%,15% and 25%,54% and 61%,12% and 0%,25% and 56%,235 and 236,71% and 88%,30% and 12%

# Same assay, conditions: 48 h, 10 µM, compound concentration 10 uM
row,Compound,Population Mitotic Cells (%)
1,CC(=O)Nc1cccc2c1c(Sc1ccc(Cl)cc1)c(C)n2CC(=O)O [AZD1981],35% and 60%
2,CC(C)(O)c1cnc(N2C[C@@]3(CCC[C@](C)(Cn4cnc5ccc(C#N)cc54)C3)OC2=O)cn1 [GSK2798745],85.71% and 57.89%
